The results in this text go back to paper PMC11219355 (Heliyon, 2024).

The test system of data set [1] is Staphylococcus aureus (ATCC 25923). Nature of the data set: Antibacterial growth inhibition. Particulars: S. aureus; antibiotic 500 μg/mL; 37 °C, 18–22 h, OD600. Type of data set: cell-based. The gist of the method: (§1)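 Inocula: C. acnes grown anaerobically in Schaedler broth at 37 °C for 72 h and adjusted to OD600 0.1. S. aureus and MRSA single colonies grown in nutrient broth at 37 °C for 18 h and adjusted to OD600 0.001. Suspensions were mixed 1:1 with peptide (1000 μg/mL) or ampicillin/clindamycin (500 μg/mL) solutions. Untreated culture served as 0 % inhibition. Three repeats, mean ± SD.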

The subject of data set [2] is methicillin-resistant Staphylococcus aureus (MRSA) (DMST 20646). Nature of the data set: Antibacterial growth inhibition. Type of data set: cell-based. The note with it: antibiotic 500 μg/mL, 37 °C, 18–22 h, OD600. An outline of the steps: as §1
Data set [3] deals with Cutibacterium acnes (DMST 14916). Nature of the data set: Antibacterial growth inhibition. The note with it: C. acnes; antibiotic 500 μg/mL; 37 °C, 18–22 h, OD600. Type of data set: cell-based. The gist of the method: as §1
Data set [4] concerns C. acnes, S. aureus and MRSA. Put plainly: Antibacterial growth inhibition, stated as one range over the three strains. Type of data set: cell-based, Cutibacterium acnes; Staphylococcus aureus. The note with it: peptide 1000 μg/mL. The gist of the method:
as §1

The test system of the next data set is RAW 264.7 cells. Nature of the data set: RAW 264.7 cytotoxicity assay. Format: cell-based, Murine. Particulars: RAW 264.7, MTT, peptide 1000 μg/mL, 24 h. An outline of the steps: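 Murine macrophages were grown in DMEM plus 10 % heat-inactivated FBS and 1 % antibiotic-antimycotic (37 °C, 5 % CO2) and seeded overnight at 2 × 10⁴ cells/well. Peptide was added at 1000 μg/mL final for 24 h. MTT was added at 0.5 mg/mL final in fresh medium for 30 min. Formazan was dissolved in DMSO and read at OD570. Viability was expressed versus untreated cells. Three repeats, mean ± SD.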

In the case of `CCC[C@@H]1C[C@@H](C(=O)N[C@@H]([C@H]2O[C@H](SC)[C@H](O)[C@@H](O)[C@H]2O)[C@H](C)Cl)N(C)C1` [clindamycin], the growth inhibition in data set [1] was 96.35%; in data set [2], 51.86%; in data set [3], 100.00%.
Take IIDVKMLS [IS8]: the “relative antibacterial potency among the 8 peptides, in words” value in data set [4] is recorded as “least potent peptide”.
Turning to `CC1(C)S[C@@H]2[C@H](NC(=O)[C@H](N)c3ccccc3)C(=O)N2[C@H]1C(=O)O` [ampicillin], the growth inhibition amounted to 97.85% in data set [1], 100.00% in data set [2] and 92.92% in data set [3].
RKLLEGEE [RE8]: in the data set on RAW 264.7 cells, the “reduction in cell viability” value was about 15%.
